PostGolgi yeast = growth inhibition of a yeast mutant, post-Golgi transport screen; AID 739; 98,000 tested, 0.9% active; inhibition, % at 10 µM; post-Golgi transport phenotypic cell assay;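 note: yeast cells grown in 1536-well plates; yeast grown about 18 h at 30C before absorbance read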
Ecoli WT expand = growth inhibitors of E. coli BW25113 wild type; AID 710; OD600 absorbance; 98,000 tested, 0.15% active; growth inhibition, % at 100 µM;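 active = growth inhibition above about 50% at one test dose, limit read from the data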;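 note: growth measured after 20 h incubation at 37 °C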
PostGolgi ctrl = yeast control strain growth, post-Golgi counter-screen | efflux-deficient yeast background strain, growth absorbance A615, 16 h | inhibition, % at 10 µM | 98,000 tested, 5% active | AID 738
Ecoli tolC = blocks growth of E. coli BW25113 tolC mutant. 65,000 tested, 2.2% active. OD615. growth inhibition, % at 10 µM (by protocol);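 active = growth inhibition at or above a cutoff equal to the mean over every tested compound plus 3 SD, cut at about 60% in these data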;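 note: growth measured after 20 h incubation at 37 °C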
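Test system: tolC-deleted E. coli BW25113 | Medium: LB with kanamycin 50 µg/mL | Compound dosing: Single concentration, 10 µM final per compound | Schedule: 37 °C, 20 h exposure | Measured by: OD at 615 nm | Evaluation: Percent growth inhibition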
* = called active by the depositor. Hits are enriched below; roughly 6.3% of the tested compounds scored in any of these assays. Cut-off read from the data, not from the text of the source, unless noted: active = inhibition above about 30%; inactive = the rest.

Results for Cn1nc(-c2ccc(Cl)cc2)c2cc(C(=O)N3CCN(c4ccccc4)CC3)sc21 ?
PostGolgi yeast: -4; Ecoli WT expand: -8; PostGolgi ctrl: 7; Ecoli tolC: 23

Results for Cc1cc(Br)cc(C)c1OCCCCN(C)C ?
PostGolgi yeast: -8; Ecoli WT expand: 8; PostGolgi ctrl: 3

How did COC(=O)Nc1ccc(S(=O)(=O)Nc2ccc(O)cc2)cc1 do in these assays?
PostGolgi yeast: 1; Ecoli WT expand: 11; PostGolgi ctrl: 5

What do the screens show for `CC(C)CNc1nc(Oc2ccc(=O)n(-c3ccccc3)n2)nc(N2CCOCC2)n1`?
PostGolgi yeast: -3; Ecoli WT expand: -1; PostGolgi ctrl: 12; Ecoli tolC: 4

How did Cc1cccc(-n2ncc3c(N4CCC(C)CC4)ncnc32)c1 do in these assays?
PostGolgi yeast: 44*; Ecoli WT expand: -2; PostGolgi ctrl: 45*; Ecoli tolC: 94*

What do the screens show for `CSc1ccc(-c2nc3cnccn3c2Nc2ccc3c(c2)OCO3)cc1`?
PostGolgi yeast: -11; Ecoli WT expand: -10; PostGolgi ctrl: 16

What do the screens show for `O=C(Nc1ccccc1)c1ccc(S(=O)(=O)N2CCCCC2)cc1`?
PostGolgi yeast: -4; Ecoli WT expand: -11; PostGolgi ctrl: 5; Ecoli tolC: 0

What do the screens show for `Cc1c(C(=O)N2CCc3ccccc3C2)sc2nc(-c3ccccc3)cn12`?
PostGolgi yeast: 5; Ecoli WT expand: -14; PostGolgi ctrl: 47*; Ecoli tolC: 67*

How did Cc1ccccc1-n1nc(C)c2cc(C(=O)N3CCN(S(=O)(=O)c4ccc(F)cc4)CC3)sc21 do in these assays?
PostGolgi yeast: 37*; Ecoli WT expand: -2; PostGolgi ctrl: 19; Ecoli tolC: 8

What do the screens show for `O=C(c1cc2ccccc2oc1=O)N(Cc1ccc2c(c1)OCO2)Cc1ccco1`?
PostGolgi yeast: -8; Ecoli WT expand: -11; PostGolgi ctrl: 42*; Ecoli tolC: 50

Results for COC(=O)C1=C(CN2CCCc3ccccc32)NC(=O)NC1c1ccc(F)cc1 (stereo unspecified) ?
PostGolgi yeast: -2; Ecoli WT expand: 7; PostGolgi ctrl: 11; Ecoli tolC: 55

Results for Cc1nnc(Nc2ccccn2)c2ccccc12 ?
PostGolgi yeast: -2; Ecoli WT expand: 6; PostGolgi ctrl: 65*; Ecoli tolC: -13

How did COc1ccc2nc3oc(C(=O)N4CCN(c5cccc(Cl)c5)CC4)cc3cc2c1 do in these assays?
PostGolgi yeast: 0; Ecoli WT expand: -7; PostGolgi ctrl: 35*; Ecoli tolC: 15

What do the screens show for `Cc1cc(NCCCn2ccnc2)n2ncc(-c3ccccc3)c2n1`?
PostGolgi yeast: 19; Ecoli WT expand: 11; PostGolgi ctrl: 38*; Ecoli tolC: 23

How did N#Cc1nc(-c2ccco2)oc1N1CCN(c2ccccc2)CC1 do in these assays?
PostGolgi yeast: 8; Ecoli WT expand: 0; PostGolgi ctrl: 6; Ecoli tolC: 32

What do the screens show for `COc1ccc(-c2cc(C(F)(F)F)nc(N3CCN(c4ccccc4)CC3)n2)cc1OC`?
Ecoli tolC: -1

What do the screens show for `O=C(Cn1nc(C(F)F)cc1C1CC1)NCCC1=CCCCC1`?
PostGolgi yeast: -1; Ecoli WT expand: 3; PostGolgi ctrl: 5; Ecoli tolC: 9

How did CCOc1ccc(-c2n[nH]c(C)c2-c2ccccc2OC)c(O)c1 do in these assays?
PostGolgi yeast: -6; Ecoli WT expand: -3; PostGolgi ctrl: 19; Ecoli tolC: 35

Results for COc1ccc(C(=O)Nc2nnc(-c3ccccc3)o2)cc1OC ?
PostGolgi yeast: 0; Ecoli WT expand: -6; PostGolgi ctrl: 17; Ecoli tolC: 36

How did c1ccc2c(c1)ncn2-c1ccc(-c2ccnc(-c3ccncc3)n2)cc1 do in these assays?
PostGolgi yeast: 98*; Ecoli WT expand: -3; PostGolgi ctrl: 72*

How did Cc1cc(N2CCN(C(c3ccccc3)c3ccccc3)CC2)n2ncnc2n1 do in these assays?
PostGolgi yeast: 3; Ecoli WT expand: 1; PostGolgi ctrl: 24; Ecoli tolC: 82*

Results for CCOc1ccc(Oc2cc(NC(=O)c3ccco3)cc([N+](=O)[O-])c2)cc1 ?
PostGolgi yeast: -1; Ecoli WT expand: -3; PostGolgi ctrl: 44*

What do the screens show for `Cc1cc(C)c(C#N)c(SCS(=O)Cc2ccc(Cl)cc2)n1` (stereo unspecified)?
PostGolgi yeast: 9; Ecoli WT expand: -15; PostGolgi ctrl: 38*; Ecoli tolC: 49

Results for CCCCc1nc2ccccc2n2cc3c(=O)n(C)c(=O)n(C)c3c12 ?
Ecoli tolC: 7

Results for CC(C)CNC(=O)c1ccc(COc2ccc(Cl)cc2Cl)o1 ?
PostGolgi yeast: -9; Ecoli WT expand: 13; PostGolgi ctrl: 32*

How did COC(=O)Nc1ccc(S(=O)(=O)Nc2ccc(C)cc2)cc1 do in these assays?
PostGolgi yeast: 39*; Ecoli WT expand: 0; PostGolgi ctrl: 37*

How did COC(=O)COc1ccc(Oc2nc(SC)nc(N(C)C)n2)nn1 do in these assays?
PostGolgi yeast: -2; Ecoli WT expand: -1; PostGolgi ctrl: 11; Ecoli tolC: 18

How did CCOc1ccc(NC(=O)C(C)Oc2ccccc2C(=O)Nc2ccc(C)c(Cl)c2)cc1 (stereo unspecified) do in these assays?
PostGolgi yeast: 4; Ecoli WT expand: -7; PostGolgi ctrl: 1

Results for Fc1ccc(-c2nnc(CN3CCC(c4nc5ccccc5s4)CC3)o2)cc1 ?
PostGolgi yeast: 16; Ecoli WT expand: -1; PostGolgi ctrl: 38*; Ecoli tolC: -1

How did COc1ccc(N2CCN(c3oc(-c4ccco4)nc3C#N)CC2)cc1 do in these assays?
PostGolgi yeast: 32*; Ecoli WT expand: 8; PostGolgi ctrl: -3; Ecoli tolC: 34

How did Cc1nn2c(c1-c1ccc(Cl)cc1)N=C(c1ccco1)CC2c1ccccc1 (stereo unspecified) do in these assays?
PostGolgi yeast: 23; Ecoli WT expand: -7; PostGolgi ctrl: 35*

How did CCC1Oc2ccc(C)cc2N(CC(=O)NCC2COc3ccccc3O2)C1=O (stereo unspecified) do in these assays?
PostGolgi yeast: 0; Ecoli WT expand: -8

How did CC(C)OCCCNC(=O)c1cc2c(=O)n(C)c3ccccc3c2n1C do in these assays?
PostGolgi yeast: 3; Ecoli WT expand: 3; PostGolgi ctrl: 32*; Ecoli tolC: -2

How did CCSc1nnc(NC(=O)c2cccs2)s1 do in these assays?
PostGolgi yeast: -4; Ecoli WT expand: -16; PostGolgi ctrl: 3; Ecoli tolC: 13

How did CCOC(=O)c1cnc2c(C#N)c(C)nn2c1-c1ccccc1 do in these assays?
PostGolgi yeast: 3; Ecoli WT expand: -2; PostGolgi ctrl: 32*; Ecoli tolC: -2

Results for COc1ccc(C2C(C(=O)NCCN3CCOCC3)c3ccccc3C(=O)N2C2CCCCC2)cc1 (stereo unspecified) ?
PostGolgi yeast: -1; Ecoli WT expand: 3; PostGolgi ctrl: -2; Ecoli tolC: -2

Results for CCOC(=O)c1c(C)nc2cc(C)ccn12 ?
PostGolgi yeast: 1; Ecoli WT expand: -2; PostGolgi ctrl: 5; Ecoli tolC: 0

Results for O=C(CS(=O)(=O)c1ccccc1)Nc1nc(-c2ccccc2)cs1 ?
PostGolgi yeast: -8; Ecoli WT expand: -5; PostGolgi ctrl: 41*; Ecoli tolC: 100*

Results for Cc1ccc(NC(=O)c2cccs2)cc1NC(=O)c1ccco1 ?
PostGolgi yeast: -13; Ecoli WT expand: 3; PostGolgi ctrl: 32*; Ecoli tolC: 19

Results for Cc1sc(NC(=O)C(C)C)c(C(=O)Nc2ccccc2)c1C ?
PostGolgi yeast: -3; Ecoli WT expand: 3; PostGolgi ctrl: 10
